Only some compounds are listed: those with a hit (about 1.9% of all), similar ones and a draw of the others.
Rce1 inh = yeast Rce1p protease inhibitors, primary screen, biochemical, fluorescence, cell-free homogeneous. actives 0.27% (n = 290,000). yeast membranes, quenched prenylated peptide cleavage fluorescence. calls only. CAAX prenyl protease 2 (Saccharomyces cerevisiae (strain ATCC 204508 / S288c)), Q03530. AID 2563, 2010;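 active = fall in fluorescence gain of 50% or more versus controls, with final raw signal at or below 3038400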
Target sequence (Q03530 whole entry, looked up): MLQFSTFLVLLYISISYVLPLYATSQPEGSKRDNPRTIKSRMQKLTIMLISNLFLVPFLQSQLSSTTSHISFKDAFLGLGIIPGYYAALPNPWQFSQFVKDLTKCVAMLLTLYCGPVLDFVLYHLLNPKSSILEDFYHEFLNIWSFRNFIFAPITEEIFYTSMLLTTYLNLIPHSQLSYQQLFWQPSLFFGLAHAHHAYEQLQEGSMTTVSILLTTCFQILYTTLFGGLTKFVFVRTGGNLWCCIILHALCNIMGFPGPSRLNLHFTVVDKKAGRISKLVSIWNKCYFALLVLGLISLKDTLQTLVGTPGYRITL
NadD block = inhibitors of S. aureus NadD, primary screen, biochemical, colorimetric, uHTS; Nicotinate-nucleotide adenylyltransferase NadD (Staphylococcus aureus N315); purified NadD enzyme, colorimetric absorbance read-out; inhibition, % at 20 µM; actives 0.78% (n = 360,000); AID 602399, 2012; in the data active = inhibition above about 26%
HCV core dimer = inhibitors of HCV core protein dimerization, primary screen, biochemical, TR-FRET, high-throughput; TR-FRET GST/Flag-core106 dimerization, 1536-well; inhibition, % at 5 µM; actives 0.33% (n = 300,000); AID 1899, 2009;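 active = inhibition above the mean of all tested compounds plus 3 SD, set per screening campaign, cut at about 45% in these data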
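Material: Tagged HCV core106 pair (GST and Flag) | Amount: GST-core106 13.5 nM, Flag-core106 17 nM | Medium: KF-containing HEPES buffer, pH 7.45, DTT, CHAPS, BSA | Reagent: Eu donor and XL665 acceptor anti-tag antibodies | Schedule: 4 h at 22.5 °C | Technique: Time-resolved FRET, ex 340 nm, em 617 and 671 nm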
TbMetRS inhib = T. brucei MetRS inhibitors, primary screen, biochemical, luminescence. purified T. brucei MetRS, ATP depletion, Kinase-Glo luminescence. actives 0.4% (n = 360,000). methionyl-tRNA synthetase (Trypanosoma brucei brucei). inhibition, % at 11.9 µM;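 active = inhibition above a per-plate cutoff of the control wells' mean inhibition plus 3 SD, cut at about 5.5% in these data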
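Material: T. brucei methionyl-tRNA synthetase, purified; reagent: substrates ATP, L-methionine and bulk Escherichia coli tRNA; dosing: 11.9 µM single point; timing: 15 min plus 2 h at 25 °C; detection: luminescence of leftover ATP; evaluation: % inhibition; control set: DMSO-only wells as low control; replicates: singlicate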
Pemphigus Ab inh = inhibitors of pemphigus antibody binding to DSG3, primary screen, biochemical, bead-based, flow cytometry, scFv-GFP | binding (percent of control), % at 10 µM | actives 0.48% (n = 310,000) | DSG3-coupled beads, scFv-anti-DSG3-GFP binding; hits give low values;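 active = binding more than 3 SD below its plate's average and above zero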;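 also: hits lower antibody fragment binding to DSG3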
A number is an active result; i = inactive; nt = not tested or not shown; + = active, no number.

SMILES	Rce1 inh	NadD block	HCV core dimer	TbMetRS inhib	Pemphigus Ab inh
COc1ccccc1NC(=O)NCCc1ccccc1	i	i	nt	i	i
O=C(NCCc1ccccc1)c1cccnc1N1CCCCCC1	i	i	i	i	i
COc1ccc(C(=O)CSc2ncnc3nc[nH]c23)cc1	i	i	i	i	88
O=C(OCc1nc2ccccc2[nH]1)C12CC3CC(CC(C3)C1)C2	i	i	i	47	i
Cc1ccccc1N=Nc1ccc(O)c2ncccc12	i	33	i	i	i
Cc1cccc(OCCCC(=O)Nc2ccc(N(C)C)cc2)c1	i	i	i	i	i
Cc1ccc(N=C2NC(=O)/C(=C/c3cn(C)c4ccccc34)S2)cc1C	nt	34	i	i	i
COc1ccc(OCCC(=O)OCC(=O)NCc2ccco2)cc1	i	i	85	i	nt
COCCCNC(=O)c1cc2c(-c3cccc(OC)c3)nn(C)c2s1	+	i	i	i	i
Cc1c(NC(=O)CN2c3ccccc3CC2C)c(=O)n(-c2ccccc2)n1C (configuration not stated)	i	i	i	i	103
CCCCn1c(CN2CCN(C(=O)c3ccco3)CC2)nc2c1c(=O)n(C)c(=O)n2C	i	i	i	i	i
O=C(NCCC1CCCCN1S(=O)(=O)c1ccccc1)C(=O)NCc1ccccc1F (configuration not stated)	i	i	i	i	i
Cn1cc(/C=N/NC(=O)c2cccc([N+](=O)[O-])c2)c2ccccc21	i	i	i	i	25
c1cnc2nc(-c3ccc4c(c3)OCO4)cn2c1	i	i	i	i	nt
Cc1cccc(-c2oc3ccccc3c2-c2ccc3c(c2)OCO3)c1	+	i	i	i	i
COc1ccc(CC(=O)NC(C)c2nnc(SCC(=O)c3ccc(Br)cc3)n2C)cc1 (configuration not stated)	i	i	i	i	i
Cc1ccc(NC(=O)CN2C(=O)N/C(=C/c3ccco3)C2=O)cc1	i	i	53	i	i
c1ccc(-n2nnnc2SCc2cn3cccnc3n2)cc1	+	i	i	i	i
Cc1ccc(NC(=O)COc2ccc(-c3nnco3)cc2)cc1S(=O)(=O)N1CCOCC1	nt	i	i	i	i
O=C(Nc1ccc(-c2ccco2)cc1)C1CCCN(Cc2ccc(CO)o2)C1 (configuration not stated)	i	i	i	i	i
O=C(NCc1ccco1)c1c2c(nc3ccccc13)CCC2	i	i	91	i	i
Cc1ccc2[nH]cc(C(=O)CN3CCN(c4ccccc4F)CC3)c2c1	i	i	i	i	i
CC(=NNc1ccc2ccccc2n1)c1ccccc1O	nt	i	nt	i	i
Cc1ccccc1C(=O)NNC(=S)NC(=O)c1cccs1	i	i	i	i	79
Cc1cc(/C=C2/SC(=S)N(c3cccc(C(F)(F)F)c3)C2=O)c(C)n1-c1cccnc1	i	44	i	i	i
SMILES	Rce1 inh	NadD block	HCV core dimer	TbMetRS inhib	Pemphigus Ab inh
C/C(=N\OC(=O)c1cccc(C(F)(F)F)c1)c1sc(-c2ccccc2)nc1C	i	i	i	i	78
S=c1[nH]nc(-c2cc(-c3ccccc3)n[nH]2)n1/N=C/c1cccc(Cl)c1	i	i	i	i	nt
O=C1N[C@H]2CC=C[C@H]2Nc2ccccc21	nt	i	nt	i	68
S=C1NCCOCCOCCOCCOCCNC(=S)N2CCOCCOCCN1CCOCC2	i	i	i	i	i
Cc1cc(C(=O)OCC(=O)c2cccc([N+](=O)[O-])c2)c2cccc(C)c2n1	i	i	88	i	i
CCCCC/C(=N\NC(=O)Nc1ccccc1)c1ccccc1	i	i	i	i	-12
COCCNC(=O)c1cc2c(c(-c3cccc(-c4cc5ccccc5o4)c3)n1)[C@H](CCO)N(S(=O)C(C)(C)C)C2 (some centres not stated)	nt	i	nt	i	nt
COc1ccc(OC)c(Nc2cc(C)nc3nc(C)nn23)c1	i	i	i	i	82
CC(=O)O/N=C(/c1nonc1N)N1CCN(c2ccc([N+](=O)[O-])cc2Cl)CC1	i	i	i	i	i
O=C(NCc1ccccc1F)c1cccs1	i	i	i	i	i
COc1ccc(-c2nn(-c3ccccc3)cc2C(=O)Nc2cccc(C(=O)O)c2)cc1[N+](=O)[O-]	nt	i	i	i	i
O=C(CCn1c(=S)[nH]c2ccccc2c1=O)NCCc1ccccc1	i	i	i	i	i
O=C(COC(=O)CSc1ccc([N+](=O)[O-])cc1)NC1CCCCCCC1	nt	i	i	i	i
C#CCOCCOCCOCCNc1nc(N2CCN(C(=O)CCCCCCCCCCNC(=O)[C@@H](CCC(=O)O)n3cc(CCCCCN)nn3)CC2)nc(N2CCN(C(=O)CCCCCCCCCCNC(=O)[C@H](CCCCN)n3cc(C[C@@H](C)CC)nn3)CC2)n1	nt	36	i	i	i
Cc1ccc2c(c1)sc[n+]2Cc1ccccc1	+	i	i	i	i
COc1ccc(-c2cc(-c3ccccc3)c(C#N)c(SCC(=O)Nc3ncc(C)s3)n2)cc1	i	i	56	i	i
CCCCCc1c(C)nc(Nc2ccccc2)[nH]c1=O	i	i	i	7.8	i
O=C(N=Nc1c(O)[nH]c2ccc(Br)cc12)c1ccco1	nt	i	nt	i	i
C=CCNC(=S)Nc1ccc(C(N)=O)cc1	i	i	i	i	i
CCOC(=O)CC1=C(C(=O)OCC)C(c2ccc(C)o2)C(C#N)=C(N)O1 (configuration not stated)	i	i	i	i	i
Cc1cccc(NC(=O)CSc2ncnc3nc[nH]c23)c1C	i	i	i	i	37
COc1ccc(C2=NOC(Cn3nc(C(=O)NCc4ccc(OC(F)(F)F)cc4)cc3-c3ccccc3)C2)cc1 (configuration not stated)	i	i	i	i	i
NC(=O)C1(Nc2ccc(-c3ccc(Cl)cc3)cc2)CCCC1	nt	i	nt	i	54
O=C(O)c1ccccc1C(=O)NCCc1ccc(Cl)cc1	i	i	i	i	i
Nc1ccc(Oc2ccc3nc(-c4ccccc4)c(-c4ccc([N+](=O)[O-])cc4)nc3c2)cc1	i	32	i	i	i
CCOC(=O)c1c(-c2ccccc2)c[nH]c1C	nt	i	nt	i	70
O=C1/C(=C\c2ccc(O)cc2)SC(=S)N1c1cccnc1	i	31	i	i	i
Cc1ccccc1CN1C(=O)C(C)S/C1=N/N=C/c1ccco1 (configuration not stated)	i	i	i	i	nt
C#CCOCCOCCOCCNc1nc(N2CCN(C(=O)CCCCCCCCCCNC(=O)Cn3cc(C[C@@H](C)O)nn3)CC2)nc(N2CCN(C(=O)CCCCCCCCCCNC(=O)[C@@H]([C@H](C)CC)n3cc(CCCCCN)nn3)CC2)n1	nt	34	i	i	i

From PubChem BioAssay
